Results as given in ChEMBL document CHEMBL5107942, “Boron-based hybrids as novel scaffolds for the development of drugs with neuroprotective properties” (RSC Med Chem, 2021).
The source made the active and inactive calls. No cut-off for these calls is given here.

Tests used:
SH-SY5Y [1] = assay: Neuroprotective activity against amyloid beta (1 to 42)-induced Alzheimer's disease model in human SH-SY5Y cells assessed as inhibition of apoptosis at 25 uM incubated for 24 hrs by Hoechst 33258 staining fluorescence microscopy; format: functional, cell-based
In short: (§1)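 RA/BDNF-differentiated SH-SY5Y cells incubated 24 h with Aβ1-42 (20 μM) alone or with test agent at 25 or 50 μM. Fixed in 4% paraformaldehyde in PBS, 30 min at 4 °C. Stained with 1 mM Hoechst 33258 for 5 min at room temperature. Nuclear morphology examined by fluorescence microscopy.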

SH-SY5Y [2] = assay: Neuroprotective activity against amyloid beta (1 to 42)-induced neurotoxicity in human SH-SY5Y cells assessed as increase in cell viability at 100 uM incubated for 24 hrs by MTT assay; format: functional
In short: (§2)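 Differentiated SH-SY5Y cells co-treated 24 h with compound (0.1–100 μM) and Aβ1-42 (20 μM). Vehicle 0.1% DMSO; 1% Triton X positive control. MTT added for 3 h at 37 °C, formazan dissolved in DMSO, absorbance read at 570 nm. Mean ± SD from at least six independent experiments.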

SH-SY5Y [3] = assay: Neuroprotective activity against amyloid beta (1 to 42)-induced Alzheimer's disease model in human SH-SY5Y cells assessed as decrease in AChE activity at 50 uM incubated for 24 hrs by Colorimetric assay; format: functional; parameters: scale not given: the % may be the effect or the level left
In short: (§3)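 SH-SY5Y cells grown in DMEM:F12 with 10% FBS, differentiated with retinoic acid for 5 days, then serum-free medium with 10 μM retinoic acid plus 25 ng/mL BDNF, used within 10 days. Co-treated with 20 μM Aβ1-42 for 24 h; DMSO ≤0.1% vehicle. Cells lysed 15 min at room temperature, centrifuged; AChE measured in supernatant by colorimetric kit at 410 nm.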

SH-SY5Y [4] = assay: Neuroprotective activity against amyloid beta (1 to 42)-induced Alzheimer's disease model in human SH-SY5Y cells assessed as reduction in necrosis rate at 25 to 50 uM incubated for 24 hrs by Annexin V-FITC/propidium iodide staining flow cytometry; format: functional, cell-based; settings: dose 25-50 µM, DDE = dose-dependent effect
In short: (§4)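 Differentiated SH-SY5Y cells given 24 h Aβ1-42 (20 μM) with or without compound. 5 x 10^4 cells pelleted and resuspended in 1X binding buffer. Annexin V-FITC and PI added, 5 min in the dark, then fixed in 4% paraformaldehyde. Flow cytometry sorted cells into viable, early apoptotic, late apoptotic/necrotic and necrotic fractions.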

SH-SY5Y [5] = assay: Antioxidant activity against amyloid beta (1 to 42)-induced Alzheimer's disease model in human SH-SY5Y cells assessed as increase of TAC level at 50 uM by ABTS assay; format: functional, cell-based
In short: (§5)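 Differentiated SH-SY5Y cells: grown in DMEM:F12 with 10% FBS, then 10 μg/mL retinoic acid for 5 days, then serum-free medium with 10 μM retinoic acid and 25 ng/mL BDNF. Co-exposed 24 h to Aβ1-42 (20 μM) plus compound. Vehicle 0.1% DMSO. Automated kits on culture samples. TAC: ABTS decolorization at 660 nm, Trolox calibration. TOS: ferrous-to-ferric chelator oxidation, H2O2 calibration, µM H2O2 equivalent/L. n = 6.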

SH-SY5Y [6] = assay: Neuroprotective activity against amyloid beta (1 to 42)-induced Alzheimer's disease model in human SH-SY5Y cells assessed as inhibition of apoptosis at 50 uM incubated for 24 hrs by Hoechst 33258 staining fluorescence microscopy; format: functional, cell-based; in short: as §1
SH-SY5Y [7] = assay: Neuroprotective activity against amyloid beta (1 to 42)-induced neurotoxicity in human SH-SY5Y cells assessed as increase in cell viability at 100 uM incubated for 24 hrs by LDH release assay; format: functional
In short: (§6)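 Differentiated SH-SY5Y cells exposed 24 h to compound with Aβ1-42 (20 μM). Supernatant mixed 1:1 with LDH reaction mixture and held 30 min at room temperature. Lactate-to-pyruvate conversion with NAD+ reduction read as absorbance at 490 nm. Mean ± SD, at least six independent experiments.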

SH-SY5Y [8] = assay: Neuroprotective activity against amyloid beta (1 to 42)-induced neurotoxicity in human SH-SY5Y cells assessed as increase in cell viability at 50 uM incubated for 24 hrs by MTT assay; format: functional; in short: as §2
SH-SY5Y [9] = assay: Antioxidant activity against amyloid beta (1 to 42)-induced Alzheimer's disease model in human SH-SY5Y cells assessed as decrease of TOS level at 50 uM; format: functional, cell-based; in short: as §5
SH-SY5Y [10] = assay: Neuroprotective activity against amyloid beta (1 to 42)-induced neurotoxicity in human SH-SY5Y cells assessed as increase in cell viability at 25 uM incubated for 24 hrs by LDH release assay; format: functional; in short: as §6
SH-SY5Y [11] = assay: Neuroprotective activity against amyloid beta (1 to 42)-induced Alzheimer's disease model in human SH-SY5Y cells assessed as decrease in AChE activity at 25 uM incubated for 24 hrs by Colorimetric assay; format: functional; parameters: scale not given: the % may be the effect or the level left; in short: as §3
SH-SY5Y [12] = assay: Neuroprotective activity against amyloid beta (1 to 42)-induced neurotoxicity in human SH-SY5Y cells assessed as increase in cell viability at 25 uM incubated for 24 hrs by MTT assay; format: functional; in short: as §2
[13] = Induction of DNA damage in human blood assessed as increase in 8-OH-dG level at 0.1 to 100 uM incubated for 24 hrs; format: toxicity, tissue-based; settings: dose 0.1-100 µM
In short: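 Heparinized human peripheral blood cultured with phytohemagglutinin in PB-MAX medium, with compounds added at culture start. 8-OH-dG measured by competitive ELISA (8-OH-dG–AChE conjugate competing for monoclonal antibody). Detects free and DNA-incorporated 8-OH-dG. Read at 405–420 nm.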

SH-SY5Y [14] = assay: Neuroprotective activity against amyloid beta (1 to 42)-induced neurotoxicity in human SH-SY5Y cells assessed as increase in cell viability at 0.1 to 100 uM incubated for 24 hrs by MTT assay; format: functional, cell-based; settings: dose 0.1-100 µM; in short: as §2
SH-SY5Y [15] = assay: Neuroprotective activity against amyloid beta (1 to 42)-induced Alzheimer's disease model in human SH-SY5Y cells assessed as protection against amyloid beta (1 to 42)-induced nuclear integrity damage at 25 uM incubated for 24 hrs by Hoechst 33258 staining fluorescence microscopy; format: functional, cell-based; in short: as §1
SH-SY5Y [16] = assay: Antioxidant activity against amyloid beta (1 to 42)-induced Alzheimer's disease model in human SH-SY5Y cells assessed as decrease of TOS level at 25 uM; format: functional, cell-based; in short: as §5
SH-SY5Y [17] = assay: Neuroprotective activity against amyloid beta (1 to 42)-induced neurotoxicity in human SH-SY5Y cells assessed as increase in cell viability at 50 uM incubated for 24 hrs by LDH release assay; format: functional; in short: as §6
SH-SY5Y [18] = assay: Antioxidant activity against amyloid beta (1 to 42)-induced Alzheimer's disease model in human SH-SY5Y cells assessed as increase of TAC level at 25 uM by ABTS assay; format: functional, cell-based; in short: as §5
SH-SY5Y [19] = assay: Neuroprotective activity against amyloid beta (1 to 42)-induced Alzheimer's disease model in human SH-SY5Y cells assessed as protection against amyloid beta (1 to 42)-induced nuclear integrity damage at 50 uM incubated for 24 hrs by Hoechst 33258 staining fluorescence microscopy; format: functional, cell-based; in short: as §1
[20] = Genotoxicity in human blood assessed as frequency of sister chromatid exchange at 0.1 to 100 uM by BrdU/Giemsa staining based fluorescence assay; format: toxicity, tissue-based; settings: dose 0.1-100 µM
In short: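 Human peripheral blood cultured in PB-MAX karyotyping medium with phytohemagglutinin; compounds added just before incubation. BrdU added; demecolcine at 70 h 30 min. Then 0.075 M KCl hypotonic treatment, methanol/acetic acid (3:1) fixation, slides aged 3 days, fluorescence plus Giemsa staining. 25 second-division metaphases (42–46 chromosomes) scored per condition; result given as SCEs/cell.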

SH-SY5Y [21] = assay: Neuroprotective activity against amyloid beta (1 to 42)-induced Alzheimer's disease model in human SH-SY5Y cells assessed as reduction in necrosis rate incubated for 24 hrs by Annexin V-FITC/propidium iodide staining flow cytometry; format: functional; parameters: scale not given: the % may be the effect or the level left; in short: as §4

Row | Structure (SMILES) | Activity (SH-SY5Y [1]) | Activity (SH-SY5Y [2]) [%] | Activity (SH-SY5Y [3]) [%] | Activity (SH-SY5Y [4]) | Activity (SH-SY5Y [5]) | Activity (SH-SY5Y [6]) | Activity (SH-SY5Y [7]) [%] | Activity (SH-SY5Y [8]) [%] | Activity (SH-SY5Y [9]) | Activity (SH-SY5Y [10]) [%] | Activity (SH-SY5Y [11]) [%] | Activity (SH-SY5Y [12]) [%] | Activity [13] | Activity (SH-SY5Y [14]) | Activity (SH-SY5Y [15]) | Activity (SH-SY5Y [16]) | Activity (SH-SY5Y [17]) [%] | Activity (SH-SY5Y [18]) | Activity (SH-SY5Y [19]) | Activity [20] | further results
1 | CC12CC3CC(C)(C1)CC(N)(C3)C2 [MEMANTINE] | Active | 17.08 | 19.47 | Dde | Active | Active | 57.28 | 19.38 | Active | 56.81 | 14.57 | 17.27 | Non-Toxic | Active | Active | Active | 59.15 | Active | Active | Non-Toxic | Activity (SH-SY5Y [21]): 61.67%
2 | O=C(O)CCCCC1CCSS1 (stereo not drawn) [LIPOIC ACID, ALPHA] | Active | 20.73 | 16.66 | Dde | Active | Active | 59.86 | 19.01 | Active | 53.05 | 13.17 | 14.78 | Non-Toxic | Active | Active | Active | 58.68 | Active | Active | Non-Toxic | Activity (SH-SY5Y [21]): 65.97%
3 | CC1(C)C2CC3OB(CNC(=O)CCCC[C@H]4CCSS4)O[C@]3(C)C1C2 (stereo partly drawn) | Active | 32.92 | 22.96 | Dde | Active | Active | 70.65 | 29.94 | Active | 62.91 | 18.77 | 25.14 | Non-Toxic | Active | Active | Active | 67.37 | Active | Active | Non-Toxic | Activity (SH-SY5Y [21]): 68.38%
